Data: ChEMBL document CHEMBL4622983, “Structure-Activity Relationship Studies of α-Ketoamides as Inhibitors of the Phospholipase A and Acyltransferase Enzyme Family” (J Med Chem, 2020)
pIC50: −log10 of the molar value. Calls of active or inactive are those of the source. The calls are words filed in the database; no cut-off is given here.

Columns and labels:
[1] = target: T1, Phospholipase A and acyltransferase 2 (Homo sapiens) (UniProt Q9NWW9); assay: Inhibition of full-length C-terminal FLAG-tagged human PLAAT2 expressed in HEK293T cell lysate at 10 uM preincubated for 30 mins followed by MB064 addition and measured after 20 mins by SDS-PAGE based ABPP analysis; type: cell-free; conditions: HEK-293T
T1 sequence (whole entry): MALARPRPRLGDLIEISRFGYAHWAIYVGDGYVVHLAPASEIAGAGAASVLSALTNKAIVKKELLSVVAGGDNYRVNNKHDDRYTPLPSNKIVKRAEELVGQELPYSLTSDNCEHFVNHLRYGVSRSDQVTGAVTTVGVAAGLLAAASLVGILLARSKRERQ
How it was run: (§1)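 Cytosol from HEK293T cells transiently transfected (PEI) with C-terminal FLAG-tagged human PLAAT, harvested 48–72 h. Inhibitor 10 μM, 30 min rt, then MB064 probe 20 min rt. Protein/MB064: PLAAT2 0.25 μg/μL, 250 nM; PLAAT3 0.5 μg/μL, 250 nM; PLAAT4 1 μg/μL, 500 nM; PLAAT5 1 μg/μL, 500 nM. Read-out: in-gel fluorescence after SDS-PAGE, normalized to Coomassie. Triplicate.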

[2] = target: T2, Phospholipase A and acyltransferase 3 (Homo sapiens, UniProt P53816); assay: Inhibition of full-length C-terminal FLAG-tagged human PLAAT3 expressed in HEK293T cell lysate preincubated for 30 mins followed by MB064 addition and measured after 20 mins by SDS-PAGE based ABPP analysis; type: cell-free, HEK-293T
T2 sequence (P53816 whole entry): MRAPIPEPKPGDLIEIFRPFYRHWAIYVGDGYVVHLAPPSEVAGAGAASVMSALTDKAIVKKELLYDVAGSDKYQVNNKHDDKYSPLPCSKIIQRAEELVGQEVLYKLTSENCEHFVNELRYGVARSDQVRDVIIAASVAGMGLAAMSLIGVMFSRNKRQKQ
How it was run: (§2)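 Dose–response competitive ABPP on cytosol only, from HEK293T overexpressing FLAG-tagged PLAAT. Inhibitor 30 min rt, then MB064 20 min rt. PLAAT2 0.25 μg/μL with 250 nM probe; PLAAT3 0.5 μg/μL with 250 nM; PLAAT4 and PLAAT5 1 μg/μL with 500 nM. Fluorescence normalized to Coomassie. IC50 from curves, reported as pIC50 ± SEM, n = 3.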

[3] = target: T3, Phospholipase A and acyltransferase 5 (Homo sapiens, UniProt Q96KN8); assay: Inhibition of full-length C-terminal FLAG-tagged human PLAAT5 expressed in HEK293T cell lysate preincubated for 30 mins followed by MB064 addition and measured after 20 mins by SDS-PAGE based ABPP analysis; type: cell-free, HEK-293T; how it was run: as §2
T3 sequence (Q96KN8 whole entry): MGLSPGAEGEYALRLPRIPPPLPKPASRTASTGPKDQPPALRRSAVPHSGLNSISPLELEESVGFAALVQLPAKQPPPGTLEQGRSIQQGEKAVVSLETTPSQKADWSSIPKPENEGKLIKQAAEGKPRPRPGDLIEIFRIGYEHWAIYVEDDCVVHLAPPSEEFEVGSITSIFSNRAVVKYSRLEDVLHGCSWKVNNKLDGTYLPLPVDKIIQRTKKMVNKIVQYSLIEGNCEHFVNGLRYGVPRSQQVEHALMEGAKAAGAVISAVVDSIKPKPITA

[4] = target: Phospholipase A and acyltransferase 3 (Homo sapiens) (UniProt P53816); assay: Inhibition of full-length C-terminal FLAG-tagged human PLAAT3 expressed in HEK293T cell lysate at 10 uM preincubated for 30 mins followed by MB064 addition and measured after 20 mins by SDS-PAGE based ABPP analysis; type: cell-free; conditions: HEK-293T; how it was run: as §1
[5] = target: Phospholipase A and acyltransferase 4 (Homo sapiens) (UniProt Q9UL19); assay: Inhibition of full-length C-terminal FLAG-tagged human PLAAT4 expressed in HEK293T cell lysate at 10 uM preincubated for 30 mins followed by MB064 addition and measured after 20 mins by SDS-PAGE based ABPP analysis; type: cell-free; conditions: HEK-293T; how it was run: as §1
[6] = target: T4, Phospholipase A and acyltransferase 5 (Homo sapiens) (UniProt Q96KN8); assay: Inhibition of full-length C-terminal FLAG-tagged human PLAAT5 expressed in HEK293T cell lysate at 10 uM preincubated for 30 mins followed by MB064 addition and measured after 20 mins by SDS-PAGE based ABPP analysis; type: cell-free; conditions: HEK-293T; how it was run: as §1
T4 sequence (whole entry): T3 sequence (Q96KN8 whole entry)

[7] = target: T5, Phospholipase A and acyltransferase 2 (Homo sapiens, UniProt Q9NWW9); assay: Inhibition of full-length C-terminal FLAG-tagged human PLAAT2 expressed in HEK293T cell lysate preincubated for 30 mins followed by MB064 addition and measured after 20 mins by SDS-PAGE based ABPP analysis; type: cell-free, HEK-293T; how it was run: as §2
T5 sequence (Q9NWW9 whole entry): T1 sequence (whole entry)

[8] = target: T6, Phospholipase A and acyltransferase 4 (Homo sapiens, UniProt Q9UL19); assay: Inhibition of full-length C-terminal FLAG-tagged human PLAAT4 expressed in HEK293T cell lysate preincubated for 30 mins followed by MB064 addition and measured after 20 mins by SDS-PAGE based ABPP analysis; type: cell-free, HEK-293T; how it was run: as §2
T6 sequence (Q9UL19 whole entry): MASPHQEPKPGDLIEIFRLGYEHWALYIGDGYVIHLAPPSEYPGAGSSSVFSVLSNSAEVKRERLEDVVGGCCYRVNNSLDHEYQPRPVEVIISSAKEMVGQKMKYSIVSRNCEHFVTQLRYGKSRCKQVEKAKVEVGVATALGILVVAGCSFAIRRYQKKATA

[9] = species: Homo sapiens; assay: Selectivity index, difference between pIC50 for full-length C-terminal FLAG-tagged human PLAAT5 expressed in HEK293T cell lysate to pIC50 for full-length C-terminal FLAG-tagged human PLAAT2 expressed in HEK293T cell lysate
How it was run: (§3)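 Cytosol of HEK293T cells transiently transfected (PEI) with C-terminal FLAG-tagged human PLAAT, harvested at 48 or 72 h. Dose-response: pretreated with inhibitor or DMSO for 30 min at rt, then labelled with MB064 for 20 min at rt. Protein and MB064: PLAAT2 0.25 μg/μL, 250 nM; PLAAT3 0.5 μg/μL, 250 nM; PLAAT4 1 μg/μL, 500 nM; PLAAT5 1 μg/μL, 500 nM. Read by SDS-PAGE in-gel fluorescence normalized to Coomassie. Triplicate pIC50s; index is the pIC50 difference.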

[10] = species: Homo sapiens; assay: Selectivity index, difference between pIC50 for full-length C-terminal FLAG-tagged human PLAAT5 expressed in HEK293T cell lysate to pIC50 for full-length C-terminal FLAG-tagged human PLAAT4 expressed in HEK293T cell lysate; how it was run: as §3
[11] = species: Homo sapiens; assay: Selectivity index, difference between pIC50 for full-length C-terminal FLAG-tagged human PLAAT5 expressed in HEK293T cell lysate to pIC50 for full-length C-terminal FLAG-tagged human PLAAT3 expressed in HEK293T cell lysate; how it was run: as §3

Row | Structure (SMILES) | inhibition [1] | pIC50 [2] | pIC50 [3] | inhibition [4] | inhibition [5] | inhibition [6] | pIC50 [7] | pIC50 [8] | Selectivity Index [9] | Selectivity Index [10] | Selectivity Index [11]
1 | O=C(NCCc1ccccc1)C(O)CCc1ccc(Cl)cc1 (stereo unspecified) | inactive | < 5.00 | < 5.00 | inactive | inactive | inactive | < 5.00 | < 5.00 |  |  | 
2 | O=C(CCc1ccccc1)[C@H](F)C(=O)NCc1ccccc1 |  | < 5.00 | < 5.00 |  |  |  | < 5.00 | < 5.00 |  |  | 
3 | O=C(CCCc1ccccc1)C(=O)NCCc1ccc(Br)cc1 |  | 6.80 | 8.00 |  |  |  | 6.60 | 6.70 |  |  | 
4 | O=C(CCCc1ccccc1)C(=O)NCCc1ccc(Oc2ccnc(Cl)n2)cc1 |  | 6.60 | 7.10 |  |  |  | 6.20 | 6.70 |  |  | 

Continued by rising pIC50 [2], values first:

Row | inhibition [1] | pIC50 [2] | pIC50 [3] | inhibition [4] | inhibition [5] | inhibition [6] | pIC50 [7] | pIC50 [8] | Selectivity Index [9] | Selectivity Index [10] | Selectivity Index [11] | Structure (SMILES)
5 |  | 5.40 | 6.90 |  |  |  | 5.40 | 5.90 | 10 to 30 | 10 to 30 | 10 to 30 | O=C(CCc1ccc(Oc2ccccc2)cc1)C(=O)NCCc1ccccc1
6 |  | 5.50 | 6.00 |  |  |  | 5.60 | 5.60 |  |  |  | O=C(/C=C/c1cccc(-c2ccccc2)c1)C(=O)NCCc1ccccc1
